Test results published in ChEMBL document CHEMBL2311322, “On scaffold hopping: challenges in the discovery of sulfated small molecules as mimetics of glycosaminoglycans” (Bioorg Med Chem Lett, 2013).
pIC50: −log10 of the molar value. Activity calls are given as the source filed them. The calls are words filed in the database; no cut-off is given here.

Assays:
[1] = molecular target: Coagulation factor X (Homo sapiens) (UniProt P00742); test: Inhibition of human coagulation factor 10a using spectrozyme F10a as substrate at 365 uM after 10 mins by spectrophotometric analysis
How it was run: (§1)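 Chromogenic substrate hydrolysis screen against each coagulation protease (VIIa, IXa, Xa, XIa, XIIa), each with its appropriate substrate. Inhibitor was tested at a single concentration of 365 μM. Fractional residual activity was taken as the ratio of initial hydrolysis rates with and without inhibitor, read spectrophotometrically.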

[2] = molecular target: Coagulation factor IX (Homo sapiens) (UniProt P00740); test: Inhibition of human coagulation factor 9a using spectrozyme F9a as substrate at 365 uM after 10 mins by spectrophotometric analysis; how it was run: as §1
[3] = molecular target: Prothrombin (Homo sapiens, UniProt P00734); test: Inhibition of human alpha thrombin using spectrozyme TH as substrate
How it was run: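 Chromogenic assay: initial rate of Spectrozyme TH hydrolysis read spectrophotometrically at pH 7.4 and 25 °C across a range of inhibitor concentrations. Fractional loss of initial rate plotted against log concentration and fitted to a logistic dose–response equation to give IC50.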

[4] = molecular target: T1, Coagulation factor XII (Homo sapiens) (UniProt P00748); test: Inhibition of human coagulation factor 12a using spectrozyme F12a as substrate at 365 uM after 10 mins by spectrophotometric analysis; how it was run: as §1
T1 sequence (whole entry): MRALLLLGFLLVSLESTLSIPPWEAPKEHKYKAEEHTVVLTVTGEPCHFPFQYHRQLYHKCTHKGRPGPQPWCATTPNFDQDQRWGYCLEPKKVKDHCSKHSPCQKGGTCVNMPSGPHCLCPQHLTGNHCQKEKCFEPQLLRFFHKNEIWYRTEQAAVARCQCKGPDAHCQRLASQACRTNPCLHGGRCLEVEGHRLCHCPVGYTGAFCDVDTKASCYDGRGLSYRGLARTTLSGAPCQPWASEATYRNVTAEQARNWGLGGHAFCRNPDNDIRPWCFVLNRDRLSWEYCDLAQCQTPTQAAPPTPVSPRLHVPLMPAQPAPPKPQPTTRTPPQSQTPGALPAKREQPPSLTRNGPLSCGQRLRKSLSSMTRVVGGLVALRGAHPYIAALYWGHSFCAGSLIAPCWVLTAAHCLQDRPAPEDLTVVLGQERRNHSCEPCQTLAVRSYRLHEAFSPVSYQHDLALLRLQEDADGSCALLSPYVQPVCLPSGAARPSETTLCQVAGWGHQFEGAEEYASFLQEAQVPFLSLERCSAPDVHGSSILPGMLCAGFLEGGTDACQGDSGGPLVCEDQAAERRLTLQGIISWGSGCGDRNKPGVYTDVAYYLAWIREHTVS

[5] = molecular target: Coagulation factor XI (Homo sapiens) (UniProt P03951); test: Inhibition of human coagulation factor 11a at 365 uM after 10 mins by spectrophotometric analysis; how it was run: as §1
[6] = molecular target: T2, Coagulation factor VII (Homo sapiens) (UniProt P08709); test: Inhibition of human coagulation factor 7a using spectrozyme 7a as substrate at 365 uM after 10 mins by spectrophotometric analysis; how it was run: as §1
T2 sequence (whole entry): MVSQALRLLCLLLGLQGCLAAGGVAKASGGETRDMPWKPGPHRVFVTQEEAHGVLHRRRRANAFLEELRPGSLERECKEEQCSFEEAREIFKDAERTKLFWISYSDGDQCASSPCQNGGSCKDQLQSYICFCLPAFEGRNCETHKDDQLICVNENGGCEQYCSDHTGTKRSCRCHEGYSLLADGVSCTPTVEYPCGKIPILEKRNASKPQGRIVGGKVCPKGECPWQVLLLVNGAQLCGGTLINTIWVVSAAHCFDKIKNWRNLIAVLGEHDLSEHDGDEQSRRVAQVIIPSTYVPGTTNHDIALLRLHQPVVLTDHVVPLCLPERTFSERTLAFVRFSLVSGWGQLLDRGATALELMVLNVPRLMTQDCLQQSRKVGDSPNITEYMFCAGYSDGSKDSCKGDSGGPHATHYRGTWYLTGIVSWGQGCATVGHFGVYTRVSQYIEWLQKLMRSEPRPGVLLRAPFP

[7] = system: Plasma; test: Anticoagulant activity in human plasma assessed as inhibition of Cacl2-induced coagulation after 4 mins by fibrometric analysis; format: functional
How it was run: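 Human plasma clotting times were read on a fibrometer in both prothrombin time (PT) and activated partial thromboplastin time (APTT) formats, across a range of inhibitor concentrations. Trend lines of clotting time versus concentration gave the concentration needed to double clotting time (2×PT, 2×APTT).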

[8] = system: Human alphaherpesvirus 1; test: Binding affinity to Herpes simplex virus 1 recombinant Lys25-His332-truncated His6-tagged glycoprotein D expressed in Escherichia coli measured after 3 hrs by affinity co-electrophoretic analysis

Sequence of Coagulation factor X (Homo sapiens) (P00742 41-179 limits assumed): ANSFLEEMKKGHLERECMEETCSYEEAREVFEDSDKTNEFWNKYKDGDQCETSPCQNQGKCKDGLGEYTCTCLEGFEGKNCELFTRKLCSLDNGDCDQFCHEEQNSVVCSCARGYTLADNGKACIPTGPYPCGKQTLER
Sequence of Coagulation factor X (Homo sapiens) (P00742 235-488 limits assumed): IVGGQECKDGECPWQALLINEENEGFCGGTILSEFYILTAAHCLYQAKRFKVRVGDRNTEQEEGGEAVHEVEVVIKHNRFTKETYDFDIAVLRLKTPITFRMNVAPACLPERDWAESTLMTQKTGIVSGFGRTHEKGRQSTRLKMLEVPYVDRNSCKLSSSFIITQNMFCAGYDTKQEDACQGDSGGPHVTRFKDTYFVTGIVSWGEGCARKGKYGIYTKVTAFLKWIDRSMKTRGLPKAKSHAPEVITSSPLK
Sequence of Coagulation factor IX (Homo sapiens) (P00740 47-191 limits assumed): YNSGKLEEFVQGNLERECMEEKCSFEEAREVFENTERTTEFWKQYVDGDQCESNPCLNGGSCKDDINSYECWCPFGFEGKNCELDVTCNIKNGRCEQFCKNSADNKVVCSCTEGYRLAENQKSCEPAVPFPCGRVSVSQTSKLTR
Sequence of Coagulation factor IX (Homo sapiens) (P00740 227-461 limits assumed): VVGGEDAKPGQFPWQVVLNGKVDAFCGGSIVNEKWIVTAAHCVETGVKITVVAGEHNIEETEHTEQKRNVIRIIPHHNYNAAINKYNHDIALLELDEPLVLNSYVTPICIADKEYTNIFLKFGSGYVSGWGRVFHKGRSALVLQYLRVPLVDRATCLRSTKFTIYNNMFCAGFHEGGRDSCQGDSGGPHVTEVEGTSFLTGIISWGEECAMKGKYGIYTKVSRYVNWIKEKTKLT
Sequence of Coagulation factor XI (Homo sapiens) (P03951 19-387 limits assumed): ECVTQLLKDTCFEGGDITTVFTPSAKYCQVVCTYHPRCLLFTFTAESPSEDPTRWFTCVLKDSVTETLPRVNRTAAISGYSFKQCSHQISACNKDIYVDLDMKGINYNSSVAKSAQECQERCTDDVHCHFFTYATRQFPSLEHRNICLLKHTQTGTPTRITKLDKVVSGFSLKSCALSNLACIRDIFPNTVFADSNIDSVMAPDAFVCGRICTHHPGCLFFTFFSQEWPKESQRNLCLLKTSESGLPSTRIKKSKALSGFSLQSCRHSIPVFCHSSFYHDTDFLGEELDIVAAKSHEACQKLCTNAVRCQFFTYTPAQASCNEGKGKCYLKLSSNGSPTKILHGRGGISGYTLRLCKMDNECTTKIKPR
Sequence of Coagulation factor XI (Homo sapiens) (P03951 388-625 limits assumed): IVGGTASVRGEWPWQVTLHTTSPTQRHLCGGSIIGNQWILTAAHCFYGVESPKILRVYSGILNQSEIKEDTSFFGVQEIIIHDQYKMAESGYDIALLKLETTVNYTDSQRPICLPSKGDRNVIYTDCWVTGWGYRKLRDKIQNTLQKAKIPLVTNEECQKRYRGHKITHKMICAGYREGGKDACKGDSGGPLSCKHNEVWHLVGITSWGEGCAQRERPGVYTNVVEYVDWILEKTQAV

Activity [8]	Compound	inhibition [1]	inhibition [2]	pIC50 [3]	inhibition [4]	inhibition [5]	inhibition [6]	2PT [7]	2aPTT [7]
	N#Cc1c(SCC(=O)c2cccc(OS(=O)(=O)O)c2OS(=O)(=O)O)nc([N+](=O)[O-])c(C#N)c1-c1ccc(OCc2ccccc2)cc1	> 20%	> 20%	4.18	> 20%	Active	> 20%	606 µM	550 µM
19 µM	O=C(O)C1=C[C@H](O)[C@@H](OS(=O)(=O)O)[C@@H](O[C@H]2[C@H](O)[C@@H](NS(=O)(=O)O)[C@@H](O[C@H]3[C@H](O)[C@@H](OS(=O)(=O)O)[C@@H](O[C@H]4[C@H](O)[C@@H](NS(=O)(=O)O)[C@@H](O[C@H]5[C@H](O)[C@@H](OS(=O)(=O)O)[C@@H](O[C@H]6[C@H](OS(=O)(=O)O)[C@@H](NS(=O)(=O)O)[C@@H](O[C@H]7[C@H](O)[C@@H](OS(=O)(=O)O)[C@@H](O[C@H]8[C@H](O)[C@@H](NS(=O)(=O)O)[C@@H](O)O[C@@H]8COS(=O)(=O)O)O[C@H]7C(=O)O)O[C@@H]6COS(=O)(=O)O)O[C@H]5C(=O)O)O[C@@H]4COS(=O)(=O)O)O[C@H]3C(=O)O)O[C@@H]2COS(=O)(=O)O)O1								
	O=C(Nc1ccc(OS(=O)(=O)O)cc1)c1cccc(N2C(=O)c3ccc(C(=O)Nc4ccc(OS(=O)(=O)O)cc4)cc3C2=O)c1	> 20%	> 20%	3.54	> 20%	inactive	> 20%		
